# Measurements reported in ChEMBL document CHEMBL5653630, “Activation of the p53-MDM4 regulatory axis defines the anti-tumour response to PRMT5 inhibition through its role in regulating cellular splicing” (Sci Rep, 2018).
# The source made the active and inactive calls. The calls are words filed in the database; no cut-off is given here.
# Tests used:
# [1] = biological target: Apoptosis regulator BAX (Homo sapiens) (UniProt Q07812); assay: In vivo inhibition of PRMT5 in human Z138 cells xenografted in mouse assessed as increase in BAX expression at 100 mg/kg, po BID measured for 7 days; type: functional, organism-based; conditions: Z-138, time 7.0 day
# Apoptosis regulator BAX (Homo sapiens), sequence (Q07812 whole entry): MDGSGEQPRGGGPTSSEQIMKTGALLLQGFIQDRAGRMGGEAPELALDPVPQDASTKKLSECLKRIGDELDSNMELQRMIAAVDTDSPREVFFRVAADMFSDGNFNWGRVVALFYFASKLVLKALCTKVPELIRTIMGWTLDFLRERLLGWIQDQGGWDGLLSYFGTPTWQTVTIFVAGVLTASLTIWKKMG
# MCF7 = assay: Induction of cell cycle arrest in human MCF7 cells assessed as increase in sub-2N cell population measured upto 5000 nM measured for 7 to 10 days by propidium iodide staining based flow cytometric analysis; type: functional; conditions: time 7-10 day
# SCaBER = assay: Antiproliferative activity against human SCaBER cells assessed as cell growth inhibition incubated for 6 days by celltiter-glo assay; type: functional; conditions: 144 h, time 6 day
# Maver1 = assay: Induction of apoptosis in human MAVER-1 cells assessed as dead cells incubated for 6 days by annexin-V/FITC propidium iodide staining based flow cytometry analysis; type: functional, cell-based; conditions: dose <= 5000.0 nM, time 6.0 day
# MDA-MB-468 = assay: Induction of cell cycle arrest in human MDA-MB-468 cells assessed as decrease in 2n cell population measured upto 5000 nM measured for 2 to 7 days by propidium iodide staining based flow cytometric analysis; type: functional; conditions: time 2-7 day
# U-251 = assay: Antiproliferative activity against human U-251MG cells assessed as cell growth inhibition incubated for 6 days by celltiter-glo assay; type: functional; conditions: U-251, 144 h, time 6 day
# How it was run: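 Cells seeded in 384-well plates at an optimized density and held 24 h. CellTiter-Glo luminescence read at Day 0 and Day 6. Four-parameter fit. gIC50 = midpoint of the growth window between DMSO and T0. Curves required ≥1.5 population doublings.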
# HT-29 = assay: Antiproliferative activity against human HT-29 cells assessed as cell growth inhibition incubated for 10 days; type: functional; conditions: HT-29, 240 h, time 10 day
# How it was run: (§1)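 Outsourced panel run in 384-well plates. Cells were grown in RPMI-1640/10% FBS or a special medium at 37°C, 5% CO2. Compound was added 24 h after seeding as a 10-point, 3.16-fold series in 0.1% DMSO. Medium was refreshed and cells re-dosed at 168 h, with a time-zero plate kept. At 240 h cells were fixed, nuclei stained and imaged. gIC50 is growth midway between untreated and time zero, from a 4-parameter fit.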
# COLO 320 = assay: Antiproliferative activity against human COLO 320 cells assessed as cell growth inhibition incubated for 10 days; type: functional; conditions: COLO 320, 240 h, time 10 day
# How it was run: (§2)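 Cells kept in RPMI-1640 with 10% FBS, 2 mM L-alanyl-L-glutamine and 1 mM Na pyruvate (or a special medium) at 37°C, 5% CO2. Compound added 24 h after seeding, 10 concentrations in 3.16-fold dilution, 0.1% DMSO final. Medium replaced and cells re-dosed at 168 h; 240 h incubation. Nuclei fixed, dye-stained and imaged. gIC50 = growth midway between untreated and time-zero cell counts, from a 4-parameter fit.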
# Ramos = assay: Antiproliferative activity against human Ramos cells assessed as cell growth inhibition incubated for 10 days; type: functional; conditions: 240 h, time 10 day
# A204 = assay: Antiproliferative activity against human A204 cells assessed as cell growth inhibition incubated for 10 days; type: functional; conditions: A204, 240 h, time 10 day; how it was run: as §2
# H4 = assay: Antiproliferative activity against human H4 cells assessed as cell growth inhibition incubated for 10 days; type: functional; conditions: H4, 240 h, time 10 day; how it was run: as §1
# BeWo = assay: Antiproliferative activity against human BeWo cells assessed as cell growth inhibition incubated for 10 days; type: functional; conditions: 240 h, time 10 day; how it was run: as §2
# SW684 = assay: Antiproliferative activity against human SW684 cells assessed as cell growth inhibition incubated for 10 days; type: functional; conditions: SW684, 240 h, time 10 day
# 786-0 = assay: Antiproliferative activity against human 786-0 cells assessed as cell growth inhibition incubated for 10 days; type: functional; conditions: 786-0, 240 h, time 10 day; how it was run: as §2
# SNU-16 = assay: Antiproliferative activity against human SNU-16 cells assessed as cell growth inhibition incubated for 10 days; type: functional; conditions: SNU-16, 240 h, time 10 day
# SW480 = assay: Antiproliferative activity against human SW480 cells assessed as cell growth inhibition incubated for 10 days; type: functional; conditions: SW480, 240 h, time 10 day
# BV-173 = assay: Antiproliferative activity against human BV-173 cells assessed as cell growth inhibition incubated for 10 days; type: functional; conditions: BV-173, 240 h, time 10 day; how it was run: as §2
# SNB-19 = assay: Antiproliferative activity against human SNB-19 cells assessed as cell growth inhibition incubated for 10 days; type: functional; conditions: SNB-19, 240 h, time 10 day
# COR-L105 = assay: Antiproliferative activity against human COR-L105 cells assessed as cell growth inhibition incubated for 10 days; type: functional; conditions: COR-L105, 240 h, time 10 day; how it was run: as §1
# SK-MEL-1 = assay: Antiproliferative activity against human SK-MEL-1 cells assessed as cell growth inhibition incubated for 10 days; type: functional; conditions: SK-MEL-1, 240 h, time 10 day
# G-401 = assay: Antiproliferative activity against human G-401 cells assessed as cell growth inhibition incubated for 10 days; type: functional; conditions: G-401, 240 h, time 10 day; how it was run: as §1
# A 172 = assay: Antiproliferative activity against human A-172 cells assessed as cell growth inhibition incubated for 10 days; type: functional; conditions: A 172, 240 h, time 10 day; how it was run: as §2
# DB = assay: Antiproliferative activity against human DB cells assessed as cell growth inhibition incubated for 10 days; type: functional; conditions: 240 h, time 10 day; how it was run: as §1
# CFPAC-1 = assay: Antiproliferative activity against human CFPAC-1 cells assessed as cell growth inhibition incubated for 10 days; type: functional; conditions: CFPAC-1, 240 h, time 10 day; how it was run: as §2
# NCI-H520 = assay: Antiproliferative activity against human NCI-H520 cells assessed as cell growth inhibition incubated for 10 days; type: functional; conditions: NCI-H520, 240 h, time 10 day
# HuCCT-1 = assay: Antiproliferative activity against human HuCCT-1 cells assessed as cell growth inhibition incubated for 10 days; type: functional; conditions: HuCCT-1, 240 h, time 10 day
# How it was run: (§3)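 Eurofins panel, 384-well. Cells kept in RPMI-1640 with 10% FBS, 2 mM L-alanyl-L-glutamine and 1 mM Na pyruvate, or in a special medium, at 37°C under 5% CO2. Compound added 24 h after seeding as 10 concentrations in 3.16-fold steps, 0.1% DMSO final. Medium replaced and compound re-dosed at 168 h. After 240 h, cells fixed and nuclei stained for imaging. gIC50 = growth midway between untreated cells and time-zero count.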
# CAKI-2 = assay: Antiproliferative activity against human CAKI-2 cells assessed as cell growth inhibition incubated for 10 days; type: functional; conditions: CAKI-2, 240 h, time 10 day; how it was run: as §2
# Hs 766 = assay: Antiproliferative activity against human Hs766T cells assessed as cell growth inhibition incubated for 10 days; type: functional; conditions: Hs 766, 240 h, time 10 day; how it was run: as §3
# SW900 = assay: Antiproliferative activity against human SW900 cells assessed as cell growth inhibition incubated for 10 days; type: functional; conditions: SW900, 240 h, time 10 day
# NCI-H661 = assay: Antiproliferative activity against human NCI-H661 cells assessed as cell growth inhibition incubated for 10 days; type: functional; conditions: NCI-H661, 240 h, time 10 day
# DoTc2-4510 = assay: Antiproliferative activity against human DoTc2-4510 cells assessed as cell growth inhibition incubated for 10 days; type: functional; conditions: DoTc2-4510, 240 h, time 10 day; how it was run: as §1
# AN3-CA = assay: Antiproliferative activity against human AN3-CA cells assessed as cell growth inhibition incubated for 10 days; type: functional; conditions: 240 h, time 10 day; how it was run: as §2
structure (smiles),measurement,setting,value
CC(=O)N1CCC(Nc2cc(C(=O)NC[C@H](O)CN3CCc4ccccc4C3)ncn2)CC1 [PEMRAMETOSTAT],inhibition,[1],Active
same,Activity,MCF7,Active
same,GI50,SCaBER,198 nM
same,Activity,Maver1,Dose-Dependent Effect
same,Activity,MDA-MB-468,inactive
O=C(NC[C@H](O)CN1CCc2ccccc2C1)c1ccnc(NC2CCC2)c1,GI50,U-251,3490 nM
same,GI50,HT-29,95.2 nM
same,GI50,COLO 320,80.3 nM
same,GI50,Ramos,546 nM
same,GI50,A204,223 nM
same,GI50,H4,151 nM
same,GI50,BeWo,1090 nM
same,GI50,SW684,1170 nM
same,GI50,786-0,20.3 nM
same,GI50,SNU-16,34.4 nM
same,GI50,SW480,413 nM
same,GI50,BV-173,10.6 nM
same,GI50,SNB-19,223 nM
same,GI50,COR-L105,314 nM
same,GI50,SK-MEL-1,38.7 nM
same,GI50,G-401,38.4 nM
same,GI50,A 172,29.6 nM
same,GI50,DB,2.51 nM
same,GI50,CFPAC-1,52.3 nM
same,GI50,NCI-H520,15.6 nM
same,GI50,HuCCT-1,225 nM
same,GI50,CAKI-2,114 nM
same,GI50,Hs 766,1120 nM
same,GI50,SW900,3250 nM
same,GI50,NCI-H661,152 nM
same,GI50,DoTc2-4510,95.8 nM
same,GI50,AN3-CA,254 nM
